Source: ChEMBL document CHEMBL1806430, “Novel aliphatic N-oxide of naphthalimides as fluorescent markers for hypoxic cells in solid tumor” (Eur J Med Chem, 2011)

Tests used:
Nucleic Acid = test: Binding affinity to calf thymus DNA assessed as binding constant; format: nucleic-acid assay; details: Bos taurus
Method in brief: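 Fluorescence titration: compound at 10 × 10^-6 M in 20 mM Tris–HCl pH 7.5 at room temperature, with calf thymus DNA added in rising amounts (0–400 × 10^-6 M). Excitation 460 nm; emission spectra recorded.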

V79 [1] = test: Drug uptake in hypoxic-chinese hamster V79 379A cells assessed as accumulation of fluorescent N-Oxide Benzo[k,l]thioxanthene-3,4-naphthalimide metabolites at 10^-4 M after 4.5 hrs by fluorescent microscopic analysis; format: ADME, cell-based, Cricetulus griseus; details: 100 µM
Method in brief: (§1)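 V79 379A cells grown as suspension cultures in Eagle's MEM (suspension-modified, Earle's salts) with 7.5% fetal calf serum. Compound added at 10^-4 M, DMSO 1% final or less. Incubated 4.5 h at 37 °C under nitrogen + 5% CO2 (hypoxic) or air + 5% CO2 (oxic). Cells centrifuged, PBS-washed, resuspended in PBS, then imaged by fluorescence microscopy, excitation 410 nm, 1000×.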

V79 [2] = test: Drug uptake in oxic-chinese hamster V79 379A cells assessed as accumulation of fluorescent N-Oxide Benzo[k,l]thioxanthene-3,4-naphthalimide metabolite at 10^-4 M after 4.5 hrs by fluorescent microscopic analysis; format: ADME, cell-based, Cricetulus griseus; details: 100 µM; method in brief: as §1
V79 [3] = test: Ratio drug uptake in chinese hamster V79 379A cells in hypoxic to oxic condition assessed as accumulation of fluorescent N-Oxide Benzo[k,l]thioxanthene-3,4-naphthalimide metabolites at 10^-4 M after 4.5 hrs by fluorescent microscopic analysis; format: ADME, cell-based, Cricetulus griseus; details: 100 µM
Method in brief: (§2)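 Hypoxic/oxic fluorescence ratio in V79 379A suspension cultures (MEM, 7.5% FCS). Cells given 10^-4 M compound (DMSO ≤1% final) at 37 °C under N2 + 5% CO2 or air + 5% CO2. Samples taken over a time course, centrifuged, PBS-washed and resuspended. Fluorescence read by microplate reader ("fluorescence scan ascent"); ratio taken at about 4.5 h.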

V79 [4] = test: Ratio drug uptake in chinese hamster V79 379A cells in hypoxic to oxic condition assessed as accumulation of fluorescent N-Oxide Benzo[k,l]xanthene-3,4-naphthalimide metabolites at 10^-4 M after 4.5 hrs by fluorescent microscopic analysis; format: ADME, cell-based, Cricetulus griseus; details: 100 µM; method in brief: as §2
V79 [5] = test: Ratio drug uptake in chinese hamster V79 379A cells in hypoxic to oxic condition assessed as accumulation of fluorescent N-Oxide Benzo[b]xanthene [2,1-c]naphthalimide metabolites at 10^-4 M after 4.5 hrs by fluorescent microscopic analysis; format: ADME, cell-based, Cricetulus griseus; details: 100 µM; method in brief: as §2
V79 [6] = test: Drug uptake in hypoxic-chinese hamster V79 379A cells assessed as accumulation of fluorescent N-Oxide 3-amino-1,8-naphthalimide metabolites at 10^-4 M after 4.5 hrs by fluorescent microscopic analysis; format: ADME, cell-based, Cricetulus griseus; details: 100 µM; method in brief: as §1
V79 [7] = test: Drug uptake in oxic-chinese hamster V79 379A cells assessed as accumulation of fluorescent N-Oxide 3-amino-1,8-naphthalimide metabolite at 10^-4 M after 4.5 hrs by fluorescent microscopic analysis; format: ADME, cell-based, Cricetulus griseus; details: 100 µM; method in brief: as §1
V79 [8] = test: Ratio drug uptake in chinese hamster V79 379A cells in hypoxic to oxic condition assessed as accumulation of fluorescent N-Oxide 3-amino-1,8-naphthalimide metabolites at 10^-4 M after 4.5 hrs by fluorescent microscopic analysis; format: ADME, cell-based, Cricetulus griseus; details: 100 µM; method in brief: as §2
V79 [9] = test: Drug uptake in hypoxic-chinese hamster V79 379A cells assessed as accumulation of fluorescent N-Oxide 3-nitro-1,8-naphthalimide metabolites at 10^-4 M after 4.5 hrs by fluorescent microscopic analysis; format: ADME, cell-based, Cricetulus griseus; details: 100 µM; method in brief: as §1
V79 [10] = test: Ratio drug uptake in chinese hamster V79 379A cells in hypoxic to oxic condition assessed as accumulation of fluorescent N-Oxide 3-nitro-1,8-naphthalimide metabolites at 10^-4 M after 4.5 hrs by fluorescent microscopic analysis; format: ADME, cell-based, Cricetulus griseus; details: 100 µM; method in brief: as §2
V79 [11] = test: Drug uptake in oxic-chinese hamster V79 379A cells assessed as accumulation of fluorescent N-Oxide 3-nitro-1,8-naphthalimide metabolite at 10^-4 M after 4.5 hrs by fluorescent microscopic analysis; format: ADME, cell-based, Cricetulus griseus; details: 100 µM; method in brief: as §1

SMILES: C[N+](C)([O-])CCn1c(=O)c2ccc3sc4ccccc4c4ccc(c1=O)c2c34
- K (Nucleic Acid): 6.62 ×10³ /M
- Drug uptake (V79 [1]): Active
- Drug uptake (V79 [2]): Not Active
- Ratio (V79 [3]): 1.75

SMILES: C[N+](C)([O-])CCn1c(=O)c2ccc3oc4ccccc4c4ccc(c1=O)c2c34
- Ratio (V79 [4]): 1.5

SMILES: C[N+](C)([O-])CCN1C(=O)c2cccc3c2c(cc2c4ccccc4sc32)C1=O
- Ratio (V79 [5]): 5.2

SMILES: CN(C)CCn1c(=O)c2ccc3sc4ccccc4c4ccc(c1=O)c2c34
- K (Nucleic Acid): 2.9 ×10⁵ /M

SMILES: C[N+](C)([O-])CCN1C(=O)c2cccc3cc(N)cc(c23)C1=O
- Drug uptake (V79 [6]): Active
- Drug uptake (V79 [7]): Not Active
- Ratio (V79 [8]): 8.4

SMILES: C[N+](C)([O-])CCN1C(=O)c2cccc3cc([N+](=O)[O-])cc(c23)C1=O
- Drug uptake (V79 [9]): Active
- Ratio (V79 [10]): 17
- Drug uptake (V79 [11]): Not Active
